Results published in ChEMBL document CHEMBL1143122, “Novel analogs of D-e-MAPP and B13. Part 1: synthesis and evaluation as potential anticancer agents” (Bioorg Med Chem, 2008).

Assays:
[1] = test system: CAKI-1; test: Antiproliferative activity against human CAKI1 cells after 48 hrs; type: functional; conditions: CAKI-1, 48 h
Procedure, shortened: (§1)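 NCI 60-cell screen. Cells were grown in RPMI 1640 with 5% FBS and 2 mM L-glutamine, then plated at 5,000–40,000 cells/well according to doubling time and preincubated for 24 h at 37 °C in 5% CO2. Compounds were dissolved in DMSO at 400× the top final concentration and tested at five 10-fold dilutions from 10−4 to 10−8 M for 48 h. Growth was read spectrophotometrically; GI50 is 50% net protein reduction.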

[2] = Antiproliferative activity against human […] cells after 48 hrs; type: functional; procedure, shortened: as §1
[3] = test system: OVCAR-4; test: Antiproliferative activity against human OVCAR4 cells after 48 hrs; type: functional; conditions: OVCAR-4, 48 h; procedure, shortened: as §1
[4] = test system: U-251; test: Antiproliferative activity against human U251 cells after 48 hrs; type: functional; conditions: U-251, 48 h
Procedure, shortened: (§2)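 NCI 60-cell-line screen. Lines grown in RPMI 1640 with 5% fetal bovine serum and 2 mM L-glutamine, plated at 5,000–40,000 cells/well according to doubling time, left 24 h at 37 °C in 5% CO2. Drug stocks in DMSO at 400-fold the top final concentration. Five 10-fold dilutions, 10−4 to 10−8 M, incubated 48 h. Growth read spectrophotometrically as net protein; GI50 taken as 50% reduction.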

[5] = test system: UO-31; test: Antiproliferative activity against human UO31 cells after 48 hrs; type: functional; conditions: UO-31, 48 h; procedure, shortened: as §2
[6] = test system: HCT-116; test: Antiproliferative activity against human HCT116 cells after 48 hrs; type: functional; conditions: HCT-116, 48 h; procedure, shortened: as §1
[7] = test system: COLO 205; test: Antiproliferative activity against human COLO205 cells after 48 hrs; type: functional; conditions: COLO 205, 48 h; procedure, shortened: as §1
[8] = test system: SK-MEL-2; test: Antiproliferative activity against human SKMEL2 cells after 48 hrs; type: functional; conditions: SK-MEL-2, 48 h; procedure, shortened: as §1
[9] = test system: LOX IMVI; test: Antiproliferative activity against human LOXIMVI cells after 48 hrs; type: functional; procedure, shortened: as §1
[10] = test system: NCI-H322M; test: Antiproliferative activity against human NCI-H322M cells after 48 hrs; type: functional; procedure, shortened: as §1
[11] = test system: HCT-15; test: Antiproliferative activity against human HCT15 cells after 48 hrs; type: functional; conditions: Homo sapiens, HCT-15, 48 h; procedure, shortened: as §1
[12] = test system: UACC-62; test: Antiproliferative activity against human UACC62 cells after 48 hrs; type: functional; conditions: UACC-62, 48 h; procedure, shortened: as §2
[13] = test system: OVCAR-5; test: Antiproliferative activity against human OVCAR5 cells after 48 hrs; type: functional; conditions: OVCAR-5, 48 h; procedure, shortened: as §1
[14] = test system: NCI-H460; test: Antiproliferative activity against human NCI-H460 cells after 48 hrs; type: functional; conditions: NCI-H460, 48 h; procedure, shortened: as §1
[15] = test system: MCF7; test: Antiproliferative activity against human MCF7 cells after 48 hrs; type: functional, cell-based; conditions: MCF7, 48 h
[16] = test system: SK-MEL-28; test: Antiproliferative activity against human SKMEL28 cells after 48 hrs; type: functional; conditions: SK-MEL-28, 48 h; procedure, shortened: as §1
[17] = test system: MDA-MB-231; test: Antiproliferative activity against human MDA-MB-231 cells after 48 hrs; type: functional; conditions: MDA-MB-231, 48 h; procedure, shortened: as §1
[18] = test system: KM12; test: Antiproliferative activity against human KM12 cells after 48 hrs; type: functional; conditions: Homo sapiens, KM12, 48 h; procedure, shortened: as §1
[19] = test system: 786-0; test: Antiproliferative activity against human 786-0 cells after 48 hrs; type: functional; conditions: 786-0, 48 h; procedure, shortened: as §1
[20] = test system: NCI-H522; test: Antiproliferative activity against human NCI-H522 cells after 48 hrs; type: functional; conditions: NCI-H522, 48 h; procedure, shortened: as §1
[21] = test system: SK-MEL-5; test: Antiproliferative activity against human SKMEL5 cells after 48 hrs; type: functional; conditions: SK-MEL-5, 48 h; procedure, shortened: as §1
[22] = test system: SNB-19; test: Antiproliferative activity against human SNB19 cells after 48 hrs; type: functional; conditions: SNB-19, 48 h; procedure, shortened: as §1
[23] = test system: NCI-H226; test: Antiproliferative activity against human NCI-H226 cells after 48 hrs; type: functional; conditions: NCI-H226, 48 h; procedure, shortened: as §1
[24] = test system: Malme-3M; test: Antiproliferative activity against human MALME3M cells after 48 hrs; type: functional; procedure, shortened: as §1
[25] = test system: SF-295; test: Antiproliferative activity against human SF295 cells after 48 hrs; type: functional; conditions: SF-295, 48 h; procedure, shortened: as §1
[26] = test system: RXF 393; test: Antiproliferative activity against human RXF393 cells after 48 hrs; type: functional; conditions: RXF 393, 48 h; procedure, shortened: as §1
[27] = test system: MDA-MB-435; test: Antiproliferative activity against human MDA-MB-435 cells after 48 hrs; type: functional; conditions: Homo sapiens, MDA-MB-435, 48 h; procedure, shortened: as §1
[28] = test system: DU-145; test: Antiproliferative activity against human DU145 cells after 48 hrs; type: functional; conditions: DU-145, 48 h; procedure, shortened: as §1
[29] = test system: OVCAR-3; test: Antiproliferative activity against human OVCAR-3 cells after 48 hrs; type: functional; conditions: OVCAR-3, 48 h; procedure, shortened: as §1
[30] = test system: ACHN; test: Antiproliferative activity against human ACHN cells after 48 hrs; type: functional; procedure, shortened: as §1
[31] = read-out: Log LC50 (the source's name) (converted)

## C[C@H](NC(=O)CCCCCCCCCCCCCCC[n+]1ccccc1)[C@H](O)c1ccccc1.[Br-]
[1]
  GI50: 14.1 µM
[1]; [31]
  CC50: 53.7 µM
[1]; read-out: Log TGI (converted)
  TGI: 27.5 µM
[2]
  GI50: 3.63 µM
  LC50: 42.7 µM
[2]; read-out: Log TGI (converted)
  TGI: 14.8 µM
[3]
  GI50: 1660 nM
  LC50: 42.7 µM
[3]; read-out: Log TGI (converted)
  TGI: 12.3 µM
[4]
  GI50: 2950 nM
[4]; [31]
  CC50: 38.9 µM
[4]; read-out: Log TGI (converted)
  TGI: 13.8 µM
[5]
  GI50: 28.8 µM
  LC50: > 100 µM
[5]; read-out: Log TGI (converted)
  TGI: 95.5 µM
[6]
  GI50: 3.47 µM
  LC50: 38.9 µM
[6]; read-out: Log TGI (converted)
  TGI: 14.8 µM
[7]
  GI50: 1050 nM
[7]; [31]
  CC50: 31.6 µM
[7]; read-out: Log TGI (converted)
  TGI: 4.9 µM
[8]
  GI50: 2880 nM
  LC50: 60.3 µM
[8]; read-out: Log TGI (converted)
  TGI: 7.41 µM
[9]
  GI50: 4.07 µM
  LC50: 44.7 µM
[9]; read-out: Log TGI (converted)
  TGI: 14.8 µM
[10]
  GI50: 14.5 µM
[10]; [31]
  CC50: 52.5 µM
[10]; read-out: Log TGI (converted)
  TGI: 31.6 µM
[11]
  GI50: 57.5 µM
  LC50: > 100 µM
[11]; read-out: Log TGI (converted)
  TGI: > 100 µM
[12]
  GI50: 1860 nM
  LC50: 25.1 µM
[12]; read-out: Log TGI (converted)
  TGI: 5.75 µM
[13]
  GI50: 11 µM
[13]; [31]
  CC50: 51.3 µM
[13]; read-out: Log TGI (converted)
  TGI: 24 µM
[14]
  GI50: 2820 nM
[14]; [31]
  CC50: 41.7 µM
[14]; read-out: Log TGI (converted)
  TGI: 13.2 µM
[15]
  GI50: 1480 nM
  LC50: 20.9 µM
[15]; read-out: Log TGI (converted)
  TGI: 4.79 µM
[16]
  GI50: 2340 nM
  LC50: 20.4 µM
[16]; read-out: Log TGI (converted)
  TGI: 6.03 µM
[17]
  GI50: 3.24 µM
  LC50 (50% lethal concentration): 42.7 µM
[17]; read-out: Log TGI (converted)
  TGI: 33.1 µM
[18]
  GI50: 2750 nM
[18]; [31]
  CC50: 36.3 µM
[18]; read-out: Log TGI (converted)
  TGI: 11.5 µM
[19]
  GI50: 10.2 µM
[19]; [31]
  CC50: 49 µM
[19]; read-out: Log TGI (converted)
  TGI: 22.4 µM
[20]
  GI50: 2040 nM
[20]; [31]
  CC50: 50.1 µM
[20]; read-out: Log TGI (converted)
  TGI: 13.2 µM
[21]
  GI50: 1620 nM
[21]; [31]
  CC50: 9.55 µM
[21]; read-out: Log TGI (converted)
  TGI: 3.89 µM
[22]
  GI50: 3.09 µM
[22]; [31]
  CC50: 38 µM
[22]; read-out: Log TGI (converted)
  TGI: 13.2 µM
[23]
  GI50: 6.46 µM
[23]; [31]
  CC50: 89.1 µM
[23]; read-out: Log TGI (converted)
  TGI: 26.9 µM
[24]
  GI50: 2450 nM
  LC50: 20 µM
[24]; read-out: Log TGI (converted)
  TGI: 5.89 µM
[25]
  GI50: 14.5 µM
  LC50: 53.7 µM
[25]; read-out: Log TGI (converted)
  TGI: 27.5 µM
[26]
  GI50: 12 µM
[26]; [31]
  CC50: 74.1 µM
[26]; read-out: Log TGI (converted)
  TGI: 29.5 µM
[27]
  GI50: 2630 nM
  LC50: 25.7 µM
[27]; read-out: Log TGI (converted)
  TGI: 7.24 µM
[28]
  GI50: 12.6 µM
[28]; [31]
  CC50: 50.1 µM
[28]; read-out: Log TGI (converted)
  TGI: 25.1 µM
[29]
  GI50: 1320 nM
  LC50: 26.3 µM
[29]; read-out: Log TGI (converted)
  TGI: 6.46 µM
[30]
  GI50: 21.9 µM
[30]; [31]
  CC50: 91.2 µM
[30]; read-out: Log TGI (converted)
  TGI: 44.7 µM
